Tested on: MT4
Test: Cytostatic concentration required to inhibit MT-4 cell proliferation
Type: functional
Details: Homo sapiens
Method in brief: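 Mock-infected MT-4 cells (3 × 10^5/mL) incubated with compound dilutions for 5 days. Viable cells counted by trypan blue exclusion. CC50 = concentration reducing viable MT-4 cell number by 50%.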

Row | Structure (SMILES) | CC50
1 | C=C(C)C(=O)NC(=O)NC1=CS(=O)(=O)O[C@@]12[C@@H](CO[Si](C)(C)C(C)(C)C)O[C@@H](n1cc(C)c(=O)n(C)c1=O)[C@@H]2O[Si](C)(C)C(C)(C)C | 1.19 µM
2 | Cc1cn([C@@H]2O[C@H](CO[Si](C)(C)C(C)(C)C)[C@@]3(OS(=O)(=O)C=C3NC(=O)NC(=O)c3ccccc3)[C@H]2O[Si](C)(C)C(C)(C)C)c(=O)n(C)c1=O | 3.33 µM
3 | Cc1cn([C@@H]2O[C@H](CO[Si](C)(C)C(C)(C)C)[C@@]3(OS(=O)(=O)C=C3NC(N)=O)[C@H]2O[Si](C)(C)C(C)(C)C)c(=O)n(C)c1=O | 3.7 µM

Tested on: CCRF-CEM
Test: Effective concentration required to inhibit HIV-2 ROD in CEM cell culture
Type: functional, cell-based
Details: Homo sapiens
Method in brief: (§1)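 CEM cells (4 × 10^5/mL) infected at ~100 CCID50/mL and mixed with compound dilutions. Giant cell formation scored microscopically at day 4. EC50 = concentration inhibiting virus-induced cytopathicity by 50%.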

Row | Structure (SMILES) | EC50
4 | C=C(C)C(=O)NC(=O)NC1=CS(=O)(=O)O[C@@]12[C@@H](CO[Si](C)(C)C(C)(C)C)O[C@@H](n1cc(C)c(=O)n(C)c1=O)[C@@H]2O[Si](C)(C)C(C)(C)C | > 0.8 µM
5 | Cc1cn([C@@H]2O[C@H](CO[Si](C)(C)C(C)(C)C)[C@@]3(OS(=O)(=O)C=C3NC(=O)NC(=O)c3ccccc3)[C@H]2O[Si](C)(C)C(C)(C)C)c(=O)n(C)c1=O | > 2 µM
6 | Cc1cn([C@@H]2O[C@H](CO[Si](C)(C)C(C)(C)C)[C@@]3(OS(=O)(=O)C=C3NC(N)=O)[C@H]2O[Si](C)(C)C(C)(C)C)c(=O)n(C)c1=O | > 2 µM

Tested on: HEL
Test: Minimal cytotoxic concentration required to cause microscopically visible alteration of cell morphology in HEL Cells
Type: functional
Details: Homo sapiens
Method in brief: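 Uninfected HEL cells exposed to compound. Minimum cytotoxic concentration is the lowest level giving a microscopically detectable change in cell morphology.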

Row | Structure (SMILES) | MCC
7 | C=C(C)C(=O)NC(=O)NC1=CS(=O)(=O)O[C@@]12[C@@H](CO[Si](C)(C)C(C)(C)C)O[C@@H](n1cc(C)c(=O)n(C)c1=O)[C@@H]2O[Si](C)(C)C(C)(C)C | 20 µM
8 | Cc1cn([C@@H]2O[C@H](CO[Si](C)(C)C(C)(C)C)[C@@]3(OS(=O)(=O)C=C3NC(=O)NC(=O)c3ccccc3)[C@H]2O[Si](C)(C)C(C)(C)C)c(=O)n(C)c1=O | ≥ 80 µM
9 | Cc1cn([C@@H]2O[C@H](CO[Si](C)(C)C(C)(C)C)[C@@]3(OS(=O)(=O)C=C3NC(N)=O)[C@H]2O[Si](C)(C)C(C)(C)C)c(=O)n(C)c1=O | 16 µM

Tested on: CCRF-CEM
Test: Effective concentration required to inhibit HIV-1 IIIB in CEM cell culture
Type: functional, cell-based
Details: Homo sapiens
Method in brief: as §1

Row | Structure (SMILES) | EC50
10 | C=C(C)C(=O)NC(=O)NC1=CS(=O)(=O)O[C@@]12[C@@H](CO[Si](C)(C)C(C)(C)C)O[C@@H](n1cc(C)c(=O)n(C)c1=O)[C@@H]2O[Si](C)(C)C(C)(C)C | > 0.8 µM
11 | Cc1cn([C@@H]2O[C@H](CO[Si](C)(C)C(C)(C)C)[C@@]3(OS(=O)(=O)C=C3NC(=O)NC(=O)c3ccccc3)[C@H]2O[Si](C)(C)C(C)(C)C)c(=O)n(C)c1=O | > 2 µM
12 | Cc1cn([C@@H]2O[C@H](CO[Si](C)(C)C(C)(C)C)[C@@]3(OS(=O)(=O)C=C3NC(N)=O)[C@H]2O[Si](C)(C)C(C)(C)C)c(=O)n(C)c1=O | > 2 µM

Tested on: HEL
Test: Cytostatic concentration required to inhibit HEL cell proliferation
Type: functional
Details: Homo sapiens
Method in brief: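 HEL fibroblasts seeded at 5 × 10^3 cells/well and grown 24 h, then given compound in duplicate. After 3 days at 37 °C in 5% CO2, cell number read on a Coulter counter. CC50 = concentration reducing cell growth by 50%.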

Row | Structure (SMILES) | CC50
13 | C=C(C)C(=O)NC(=O)NC1=CS(=O)(=O)O[C@@]12[C@@H](CO[Si](C)(C)C(C)(C)C)O[C@@H](n1cc(C)c(=O)n(C)c1=O)[C@@H]2O[Si](C)(C)C(C)(C)C | 1.2 µM
14 | Cc1cn([C@@H]2O[C@H](CO[Si](C)(C)C(C)(C)C)[C@@]3(OS(=O)(=O)C=C3NC(=O)NC(=O)c3ccccc3)[C@H]2O[Si](C)(C)C(C)(C)C)c(=O)n(C)c1=O | ≥ 200 µM
15 | Cc1cn([C@@H]2O[C@H](CO[Si](C)(C)C(C)(C)C)[C@@]3(OS(=O)(=O)C=C3NC(N)=O)[C@H]2O[Si](C)(C)C(C)(C)C)c(=O)n(C)c1=O | 11 µM

Tested on: CCRF-CEM
Test: Cytostatic concentration required to inhibit CEM cell proliferation
Type: functional
Details: Homo sapiens
Method in brief: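 CEM cells, mock-infected, grown with serial compound dilutions for 4 days. CC50 taken as the concentration that inhibits CEM cell proliferation by 50%.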

Row | Structure (SMILES) | CC50
16 | C=C(C)C(=O)NC(=O)NC1=CS(=O)(=O)O[C@@]12[C@@H](CO[Si](C)(C)C(C)(C)C)O[C@@H](n1cc(C)c(=O)n(C)c1=O)[C@@H]2O[Si](C)(C)C(C)(C)C | 1.2 µM
17 | Cc1cn([C@@H]2O[C@H](CO[Si](C)(C)C(C)(C)C)[C@@]3(OS(=O)(=O)C=C3NC(=O)NC(=O)c3ccccc3)[C@H]2O[Si](C)(C)C(C)(C)C)c(=O)n(C)c1=O | 2.29 µM
18 | Cc1cn([C@@H]2O[C@H](CO[Si](C)(C)C(C)(C)C)[C@@]3(OS(=O)(=O)C=C3NC(N)=O)[C@H]2O[Si](C)(C)C(C)(C)C)c(=O)n(C)c1=O | 4.36 µM

Tested on: MT4
Test: Effective concentration required to inhibit HIV-1 IIIB in MT-4 cell culture
Type: functional, cell-based
Details: Homo sapiens
Method in brief: (§2)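 MT-4 cells (3 × 10^5/mL) infected at ~100 CCID50/mL and mixed with compound dilutions. Cytopathicity read by trypan blue exclusion at day 5. EC50 = concentration giving 50% protection against virus-induced loss of viability.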

Row | Structure (SMILES) | EC50
19 | C=C(C)C(=O)NC(=O)NC1=CS(=O)(=O)O[C@@]12[C@@H](CO[Si](C)(C)C(C)(C)C)O[C@@H](n1cc(C)c(=O)n(C)c1=O)[C@@H]2O[Si](C)(C)C(C)(C)C | > 0.8 µM
20 | Cc1cn([C@@H]2O[C@H](CO[Si](C)(C)C(C)(C)C)[C@@]3(OS(=O)(=O)C=C3NC(=O)NC(=O)c3ccccc3)[C@H]2O[Si](C)(C)C(C)(C)C)c(=O)n(C)c1=O | > 2 µM
21 | Cc1cn([C@@H]2O[C@H](CO[Si](C)(C)C(C)(C)C)[C@@]3(OS(=O)(=O)C=C3NC(N)=O)[C@H]2O[Si](C)(C)C(C)(C)C)c(=O)n(C)c1=O | > 2 µM

Tested on: MT4
Test: Effective concentration required to inhibit HIV-2 ROD in MT-4 cell culture
Type: functional, cell-based
Details: Homo sapiens
Method in brief: as §2

Row | Structure (SMILES) | EC50
22 | C=C(C)C(=O)NC(=O)NC1=CS(=O)(=O)O[C@@]12[C@@H](CO[Si](C)(C)C(C)(C)C)O[C@@H](n1cc(C)c(=O)n(C)c1=O)[C@@H]2O[Si](C)(C)C(C)(C)C | > 0.8 µM
23 | Cc1cn([C@@H]2O[C@H](CO[Si](C)(C)C(C)(C)C)[C@@]3(OS(=O)(=O)C=C3NC(=O)NC(=O)c3ccccc3)[C@H]2O[Si](C)(C)C(C)(C)C)c(=O)n(C)c1=O | > 10 µM
24 | Cc1cn([C@@H]2O[C@H](CO[Si](C)(C)C(C)(C)C)[C@@]3(OS(=O)(=O)C=C3NC(N)=O)[C@H]2O[Si](C)(C)C(C)(C)C)c(=O)n(C)c1=O | > 2 µM

Tested on: HEL
Test: Effective concentration required to inhibit HCMV Davis in HEL Cells
Type: functional, cell-based
Details: Homo sapiens
Method in brief: (§3)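 Confluent HEL cells infected with HCMV at 100 PFU/well. After 1-2 h, residual virus removed and MEM with 2% inactivated FCS added, with compound in duplicate at 5-fold dilution steps. After 7 days at 37 °C in 5% CO2, cells fixed with ethanol and Giemsa-stained; plaques or CPE scored microscopically. IC50 interpolated graphically; mean of two independent experiments.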

Row | Structure (SMILES) | EC50
25 | C=C(C)C(=O)NC(=O)NC1=CS(=O)(=O)O[C@@]12[C@@H](CO[Si](C)(C)C(C)(C)C)O[C@@H](n1cc(C)c(=O)n(C)c1=O)[C@@H]2O[Si](C)(C)C(C)(C)C | > 4 µM
26 | Cc1cn([C@@H]2O[C@H](CO[Si](C)(C)C(C)(C)C)[C@@]3(OS(=O)(=O)C=C3NC(=O)NC(=O)c3ccccc3)[C@H]2O[Si](C)(C)C(C)(C)C)c(=O)n(C)c1=O | 0.8 µM
27 | Cc1cn([C@@H]2O[C@H](CO[Si](C)(C)C(C)(C)C)[C@@]3(OS(=O)(=O)C=C3NC(N)=O)[C@H]2O[Si](C)(C)C(C)(C)C)c(=O)n(C)c1=O | 2 µM

Tested on: HEL
Test: Effective concentration required to inhibit HCMV AD-169 in HEL Cells
Type: functional, cell-based
Details: Homo sapiens
Method in brief: as §3

Row | Structure (SMILES) | EC50
28 | C=C(C)C(=O)NC(=O)NC1=CS(=O)(=O)O[C@@]12[C@@H](CO[Si](C)(C)C(C)(C)C)O[C@@H](n1cc(C)c(=O)n(C)c1=O)[C@@H]2O[Si](C)(C)C(C)(C)C | > 20 µM
29 | Cc1cn([C@@H]2O[C@H](CO[Si](C)(C)C(C)(C)C)[C@@]3(OS(=O)(=O)C=C3NC(=O)NC(=O)c3ccccc3)[C@H]2O[Si](C)(C)C(C)(C)C)c(=O)n(C)c1=O | 1.2 µM
30 | Cc1cn([C@@H]2O[C@H](CO[Si](C)(C)C(C)(C)C)[C@@]3(OS(=O)(=O)C=C3NC(N)=O)[C@H]2O[Si](C)(C)C(C)(C)C)c(=O)n(C)c1=O | > 3.2 µM

— ChEMBL document CHEMBL1142666, “Novel [2',5'-bis-O-(tert-butyldimethylsilyl)-beta-D-ribofuranosyl]- 3'-spiro-5''-(4''-amino-1'',2''-oxathiole-2'',2" -dioxide) derivatives with anti-HIV-1 and anti-human-cytomegalovirus activity” (J Med Chem, 2005)
